≈ marks a conversion by molar mass, not a printed value. Like-named read-outs stand apart in the source and are kept apart here.
Key:
B. subtilis 168 cells = experiment: Bright-field microscopy of cell morphology; type: cell-based, Bacillus subtilis; conditions: B. subtilis 168, bright-field microscopy, Figure 5A
B. subtilis 168 = experiment: Cell lytic assay; type: cell-based, Bacillus subtilis; conditions: B. subtilis 168, LB, 4× MIC, OD600 at 37 °C, n = 3, Figure 5B
Summary of the method: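 B. subtilis 168 cultures exposed to test compounds or reference antibiotics to tell lysis from growth arrest. Triplicate experiments (n = 3); values plotted as means with standard deviation (s.d.).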

Compound: complestatin
- growth morphology of treated cells (B. subtilis 168 cells): extended and twisted phenotype
- bacteriostatic or lytic action (B. subtilis 168): bacteriostatic
- MIC (M. tuberculosis H37Ra): >128 µg/mL

Compound: CN[C@H](CC(C)C)C(=O)N[C@H]1C(=O)N[C@@H](CC(N)=O)C(=O)N[C@H]2C(=O)N[C@H]3C(=O)N[C@H](C(=O)N[C@H](C(=O)O)c4cc(O)cc(O)c4-c4cc3ccc4O)[C@H](O)c3ccc(c(Cl)c3)Oc3cc2cc(c3O[C@@H]2O[C@H](CO)[C@@H](O)[C@H](O)[C@H]2O[C@H]2C[C@](C)(N)[C@H](O)[C@H](C)O2)Oc2ccc(cc2Cl)[C@H]1O [vancomycin]
- MIC (M. tuberculosis H37Ra; H37Ra): 2 µg/mL (≈ 1.38 µM)

Compound: corbomycin
- growth morphology of treated cells (B. subtilis 168 cells): extended and twisted phenotype
- bacteriostatic or lytic action (B. subtilis 168): bacteriostatic

— publication PMC9136965 (ACS Central Science, 2022)
